Laboratory results taken from ChEMBL document CHEMBL4118247, “Development of the first small molecule histone deacetylase 6 (HDAC6) degraders” (Bioorg Med Chem Lett, 2018).
Blank lines part the entries; values can stand above or below the compound they belong to. Activity calls are given as the source filed them. The rule behind the calls is not given here.

How the values were obtained:
Format in all cases: cell-based
[1] = target: Histone deacetylase (Homo sapiens) (UniProt Q13547+O15379+Q9UBN7+Q92769+Q9UQL6+Q8WUI4+Q9BY41+Q96DB2+P56524+Q9UKV0+Q969S8); assay: Inhibition of HDAC in human MCF7 cells assessed as increase in acetylated H3 levels at 2 uM after 12 hrs by immunoblotting analysis
[2] = target: T1, Protein cereblon/Protein deacetylase HDAC6 (Homo sapiens, UniProt Q9UBN7+Q96SW2); assay: Induction of CRBN ubiquitin ligase-mediated HDAC6 degradation in human MCF7 cells assessed as decrease in HDAC6 levels at 5 uM after 12 hrs by immunoblotting analysis
How it was run: (§1)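 MCF-7 cells exposed to bifunctional degraders at 5 µM for 12 h. Whole-cell lysate run on SDS-PAGE and immunoblotted for HDAC1, HDAC2, HDAC4 and HDAC6.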
Target sequence in this assay (Q96SW2 whole entry, looked up): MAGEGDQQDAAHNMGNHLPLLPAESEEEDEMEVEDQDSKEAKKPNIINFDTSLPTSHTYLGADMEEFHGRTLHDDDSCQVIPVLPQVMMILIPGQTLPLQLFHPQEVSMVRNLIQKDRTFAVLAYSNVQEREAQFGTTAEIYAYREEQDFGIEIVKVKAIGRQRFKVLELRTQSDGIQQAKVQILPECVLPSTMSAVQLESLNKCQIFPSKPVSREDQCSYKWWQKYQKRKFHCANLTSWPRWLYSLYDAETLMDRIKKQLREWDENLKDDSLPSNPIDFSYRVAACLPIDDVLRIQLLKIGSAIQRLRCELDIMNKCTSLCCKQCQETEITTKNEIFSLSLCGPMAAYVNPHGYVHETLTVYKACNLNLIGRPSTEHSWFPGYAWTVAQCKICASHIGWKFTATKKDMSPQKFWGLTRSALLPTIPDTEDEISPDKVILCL
Target sequence in this assay (Q9UBN7 whole entry, looked up): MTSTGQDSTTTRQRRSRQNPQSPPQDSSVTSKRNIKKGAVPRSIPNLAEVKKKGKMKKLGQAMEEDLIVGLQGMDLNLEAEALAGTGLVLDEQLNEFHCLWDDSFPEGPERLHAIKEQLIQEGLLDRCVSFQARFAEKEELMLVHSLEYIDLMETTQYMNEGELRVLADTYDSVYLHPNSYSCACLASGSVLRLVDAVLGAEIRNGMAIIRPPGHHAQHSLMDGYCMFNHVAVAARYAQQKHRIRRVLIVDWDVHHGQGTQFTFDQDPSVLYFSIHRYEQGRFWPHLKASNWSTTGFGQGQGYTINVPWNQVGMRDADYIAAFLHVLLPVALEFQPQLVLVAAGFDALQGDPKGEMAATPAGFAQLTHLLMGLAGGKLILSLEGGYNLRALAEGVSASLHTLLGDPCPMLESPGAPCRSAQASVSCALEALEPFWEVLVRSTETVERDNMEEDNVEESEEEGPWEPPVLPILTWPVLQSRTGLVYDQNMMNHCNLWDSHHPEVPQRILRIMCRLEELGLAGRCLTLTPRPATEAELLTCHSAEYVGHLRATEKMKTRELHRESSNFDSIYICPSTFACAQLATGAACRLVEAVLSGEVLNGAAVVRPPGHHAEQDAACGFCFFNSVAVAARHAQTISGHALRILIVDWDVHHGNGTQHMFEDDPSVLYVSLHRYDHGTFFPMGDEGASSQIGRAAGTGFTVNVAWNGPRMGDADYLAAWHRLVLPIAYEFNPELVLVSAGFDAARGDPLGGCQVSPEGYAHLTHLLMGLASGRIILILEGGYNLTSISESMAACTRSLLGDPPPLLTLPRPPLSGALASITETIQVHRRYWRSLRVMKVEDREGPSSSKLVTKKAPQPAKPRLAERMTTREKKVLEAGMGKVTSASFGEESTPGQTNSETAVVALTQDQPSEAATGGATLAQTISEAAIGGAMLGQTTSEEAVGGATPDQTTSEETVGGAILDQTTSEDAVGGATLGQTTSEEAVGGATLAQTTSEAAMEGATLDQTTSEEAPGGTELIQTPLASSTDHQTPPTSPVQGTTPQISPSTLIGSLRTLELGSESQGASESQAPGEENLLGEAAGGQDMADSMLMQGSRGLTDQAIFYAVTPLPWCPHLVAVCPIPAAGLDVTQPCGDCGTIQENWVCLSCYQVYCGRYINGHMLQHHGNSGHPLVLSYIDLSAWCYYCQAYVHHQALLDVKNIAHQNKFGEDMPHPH

[3] = target: T2, Protein cereblon/Histone deacetylase 1 (Homo sapiens) (UniProt Q13547+Q96SW2); assay: Induction of CRBN ubiquitin ligase-mediated HDAC1 degradation in human MCF7 cells assessed as decrease in HDAC1 levels at 5 uM after 12 hrs by immunoblotting analysis; how it was run: as §1
T2 sequence (Q13547 whole entry, looked up): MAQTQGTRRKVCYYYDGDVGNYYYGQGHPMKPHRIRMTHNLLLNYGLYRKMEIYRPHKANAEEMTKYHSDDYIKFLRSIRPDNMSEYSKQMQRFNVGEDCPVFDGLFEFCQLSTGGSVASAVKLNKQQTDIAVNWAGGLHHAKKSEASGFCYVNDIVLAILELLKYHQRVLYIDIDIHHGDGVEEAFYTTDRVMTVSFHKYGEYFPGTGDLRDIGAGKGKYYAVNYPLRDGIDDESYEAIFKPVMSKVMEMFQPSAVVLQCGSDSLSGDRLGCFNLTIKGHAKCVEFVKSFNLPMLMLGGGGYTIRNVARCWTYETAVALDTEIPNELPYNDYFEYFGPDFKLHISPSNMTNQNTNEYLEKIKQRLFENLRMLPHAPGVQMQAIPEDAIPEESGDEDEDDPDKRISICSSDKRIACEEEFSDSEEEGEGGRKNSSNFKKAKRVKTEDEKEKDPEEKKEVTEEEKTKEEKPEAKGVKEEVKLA
T2 sequence (Q96SW2 whole entry, looked up): as the sequence (Q96SW2 whole entry, looked up) above

[4] = target: T3, Protein cereblon/Histone deacetylase 2 (Homo sapiens) (UniProt Q92769+Q96SW2); assay: Induction of CRBN ubiquitin ligase-mediated HDAC2 degradation in human MCF7 cells assessed as decrease in HDAC2 levels at 5 uM after 12 hrs by immunoblotting analysis; how it was run: as §1
T3 sequence (Q92769 whole entry, looked up): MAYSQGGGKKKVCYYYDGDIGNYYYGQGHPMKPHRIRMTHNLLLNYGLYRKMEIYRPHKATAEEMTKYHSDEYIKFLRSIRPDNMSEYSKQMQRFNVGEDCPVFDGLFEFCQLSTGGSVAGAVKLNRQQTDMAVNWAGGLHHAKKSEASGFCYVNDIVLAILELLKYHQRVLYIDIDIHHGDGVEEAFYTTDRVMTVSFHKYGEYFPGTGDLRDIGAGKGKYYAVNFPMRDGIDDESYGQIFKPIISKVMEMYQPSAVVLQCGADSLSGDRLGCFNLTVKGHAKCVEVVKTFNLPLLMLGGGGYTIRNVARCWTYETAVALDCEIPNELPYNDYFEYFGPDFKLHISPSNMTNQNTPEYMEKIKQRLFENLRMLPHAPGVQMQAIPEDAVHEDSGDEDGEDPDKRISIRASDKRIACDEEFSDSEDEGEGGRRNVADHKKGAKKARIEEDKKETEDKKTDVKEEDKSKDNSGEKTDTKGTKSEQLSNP
T3 sequence (Q96SW2 whole entry, looked up): as the sequence (Q96SW2 whole entry, looked up) above

[5] = target: Protein cereblon/Histone deacetylase 4 (Homo sapiens) (UniProt P56524+Q96SW2); assay: Induction of CRBN ubiquitin ligase-mediated HDAC4 degradation in human MCF7 cells assessed as decrease in HDAC4 levels at 5 uM after 12 hrs by immunoblotting analysis; how it was run: as §1
Sequence of Protein cereblon/Histone deacetylase 4 (Homo sapiens) (P56524 whole entry, looked up): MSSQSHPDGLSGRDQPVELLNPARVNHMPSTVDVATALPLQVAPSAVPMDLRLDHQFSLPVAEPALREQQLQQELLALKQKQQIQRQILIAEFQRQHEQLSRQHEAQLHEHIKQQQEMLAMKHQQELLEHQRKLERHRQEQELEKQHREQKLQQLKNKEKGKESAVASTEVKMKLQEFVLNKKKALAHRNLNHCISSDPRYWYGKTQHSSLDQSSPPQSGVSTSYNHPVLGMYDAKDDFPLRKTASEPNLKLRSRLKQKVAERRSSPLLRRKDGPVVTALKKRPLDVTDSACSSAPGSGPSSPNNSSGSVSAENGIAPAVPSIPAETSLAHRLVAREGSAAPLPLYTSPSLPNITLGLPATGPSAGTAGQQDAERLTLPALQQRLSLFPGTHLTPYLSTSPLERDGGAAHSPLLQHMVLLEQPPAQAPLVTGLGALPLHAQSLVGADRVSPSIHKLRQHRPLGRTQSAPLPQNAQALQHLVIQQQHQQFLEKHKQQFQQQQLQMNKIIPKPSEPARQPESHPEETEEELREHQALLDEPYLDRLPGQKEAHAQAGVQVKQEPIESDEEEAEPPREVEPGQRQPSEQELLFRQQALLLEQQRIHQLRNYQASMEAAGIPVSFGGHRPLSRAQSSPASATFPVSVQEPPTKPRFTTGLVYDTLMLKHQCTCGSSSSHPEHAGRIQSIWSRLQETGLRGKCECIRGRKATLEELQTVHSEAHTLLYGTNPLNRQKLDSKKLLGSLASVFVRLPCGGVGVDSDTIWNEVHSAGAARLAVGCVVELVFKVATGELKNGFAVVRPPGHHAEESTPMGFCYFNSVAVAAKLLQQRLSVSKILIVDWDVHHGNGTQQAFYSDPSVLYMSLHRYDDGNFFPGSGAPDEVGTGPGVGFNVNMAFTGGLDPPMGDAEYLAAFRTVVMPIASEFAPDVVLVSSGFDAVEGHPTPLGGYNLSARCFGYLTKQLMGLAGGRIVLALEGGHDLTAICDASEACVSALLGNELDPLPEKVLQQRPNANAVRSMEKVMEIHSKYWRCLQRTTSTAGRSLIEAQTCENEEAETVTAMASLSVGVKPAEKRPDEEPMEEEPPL
Sequence of Protein cereblon/Histone deacetylase 4 (Homo sapiens) (Q96SW2 whole entry, looked up): as the sequence (Q96SW2 whole entry, looked up) above

[6] = target: T1, Protein cereblon/Protein deacetylase HDAC6; assay: Induction of CRBN ubiquitin ligase-mediated HDAC6 degradation in human MCF7 cells assessed as decrease in HDAC6 levels after 12 hrs by immunoblotting analysis
How it was run: (§2)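 MCF-7 cells treated for 12 h across a range of 5 nM to 10 µM. Whole-cell lysate immunoblotted for HDAC6 and acetylated α-tubulin. Band intensities quantified by densitometry and curve-fitted to derive half-maximal degradation.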

[7] = target: T1, Protein cereblon/Protein deacetylase HDAC6; assay: Induction of CRBN ubiquitin ligase-mediated HDAC6 degradation in human MCF7 cells assessed as increase in acetylated alpha-tubulin levels at 1.1 to 10 uM after 12 hrs by immunoblotting analysis; how it was run: as §2
Target sequence in this assay (Q96SW2 whole entry, looked up): as above
Target sequence in this assay (Q9UBN7 whole entry, looked up): as the sequence (Q9UBN7 whole entry, looked up) above

[8] = target: T1, Protein cereblon/Protein deacetylase HDAC6; assay: Induction of CRBN ubiquitin ligase-mediated HDAC6 degradation in human MCF7 cells assessed as increase in acetylated alpha-tubulin levels at 2 uM after 2 hrs by immunoblotting analysis
How it was run: (§3)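 Time course in MCF-7 cells: 2 µM degrader or DMSO vehicle for 0–8 h. Whole-cell lysate immunoblotted for HDAC6 and acetylated α-tubulin.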
Target sequence in this assay (Q96SW2 whole entry, looked up): as the sequence (Q96SW2 whole entry, looked up) above
Target sequence in this assay (Q9UBN7 whole entry, looked up): as the sequence (Q9UBN7 whole entry, looked up) above

[9] = target: T1, Protein cereblon/Protein deacetylase HDAC6; assay: Induction of CRBN ubiquitin ligase-mediated HDAC6 degradation in human MCF7 cells assessed as decrease in HDAC6 levels at 2 uM after 2 hrs by immunoblotting analysis; how it was run: as §3
Target sequence in this assay (Q96SW2 whole entry, looked up): as the sequence (Q96SW2 whole entry, looked up) above
Target sequence in this assay (Q9UBN7 whole entry, looked up): as the sequence (Q9UBN7 whole entry, looked up) above

[10] = target: T1, Protein cereblon/Protein deacetylase HDAC6; assay: (§4) Induction of CRBN ubiquitin ligase-mediated HDAC6 degradation in human MCF7 cells assessed as decrease in HDAC6 levels at 2 uM preincubated for 1 hr with proteosome-inhibitor MG132 followed by compound addition for 12 hrs by immunoblotting analysis
How it was run: (§5)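 MCF-7 cells pre-treated 1 h with 5 µM MG132, 5 µM pomalidomide or DMSO vehicle, then given 2 µM degrader or vehicle for 12 h. Whole-cell lysate immunoblotted for HDAC6 and acetylated α-tubulin.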
Target sequence in this assay (Q96SW2 whole entry, looked up): as the sequence (Q96SW2 whole entry, looked up) above
Target sequence in this assay (Q9UBN7 whole entry, looked up): as the sequence (Q9UBN7 whole entry, looked up) above

[11] = target: T1, Protein cereblon/Protein deacetylase HDAC6; assay: Induction of CRBN ubiquitin ligase-mediated HDAC6 degradation in human MCF7 cells assessed as decrease in HDAC6 levels at 2 uM preincubated for 1 hr with CRBN ligand pomalidomide followed by compound addition for 12 hrs by immunoblotting analysis; how it was run: as §5
Target sequence in this assay (Q96SW2 whole entry, looked up): as the sequence (Q96SW2 whole entry, looked up) above
Target sequence in this assay (Q9UBN7 whole entry, looked up): as the sequence (Q9UBN7 whole entry, looked up) above

[12] = target: T1, Protein cereblon/Protein deacetylase HDAC6; assay: (§6) Induction of CRBN ubiquitin ligase-mediated HDAC6 degradation in human MCF7 cells assessed as increase in acetylated alpha-tubulin levels at 2 uM preincubated for 1 hr with proteosome-inhibitor MG132 followed by compound addition for 12 hrs by immunoblotting analysis; how it was run: as §5
[13] = target: T1, Protein cereblon/Protein deacetylase HDAC6; assay: Induction of CRBN ubiquitin ligase-mediated HDAC6 degradation in human MCF7 cells assessed as increase in acetylated alpha-tubulin levels at 2 uM at 2 uM preincubated for 1 hr with CRBN ligand pomalidomide followed by compound addition for 12 hrs by immunoblotting analysis; how it was run: as §5
[14] = target: T1, Protein cereblon/Protein deacetylase HDAC6; assay: as §4, with “1 uM pan-HDAC inhibitor N-hydroxy-8-(2-(4-methoxybenzylidene)hydrazinyl)-8-oxooctanamide” for “proteosome-inhibitor MG132”
How it was run: (§7)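 MCF-7 cells pre-treated 1 h with pan-HDAC inhibitor (1 µM or 100 nM) or DMSO vehicle, then given 2 µM degrader or vehicle for 12 h. Whole-cell lysate immunoblotted for HDAC6 and acetylated α-tubulin.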

[15] = target: T1, Protein cereblon/Protein deacetylase HDAC6; assay: as §4, with “100 nM pan-HDAC inhibitor N-hydroxy-8-(2-(4-methoxybenzylidene)hydrazinyl)-8-oxooctanamide” for “proteosome-inhibitor MG132”; how it was run: as §7
[16] = target: T1, Protein cereblon/Protein deacetylase HDAC6; assay: as §6, with “100 nM pan-HDAC inhibitor N-hydroxy-8-(2-(4-methoxybenzylidene)hydrazinyl)-8-oxooctanamide” for “proteosome-inhibitor MG132”; how it was run: as §7
[17] = target: T2, Protein cereblon/Histone deacetylase 1 (Homo sapiens); assay: Induction of CRBN ubiquitin ligase-mediated HDAC1 degradation in human MCF7 cells assessed as increase in acetylated H3 levels at 2 uM after 12 hrs by immunoblotting analysis
[18] = target: T1, Protein cereblon/Protein deacetylase HDAC6; assay: Induction of CRBN ubiquitin ligase-mediated HDAC6 degradation in human MM1S cells assessed as decrease in HDAC6 levels at =>80 nM after 6 hrs by immunoblotting analysis
How it was run: (§8)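 MM.1S cells treated for 6 h at a range of concentrations. Whole-cell lysate immunoblotted for HDAC6 and acetylated α-tubulin.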

[19] = target: T1, Protein cereblon/Protein deacetylase HDAC6; assay: Induction of CRBN ubiquitin ligase-mediated HDAC6 degradation in human MM1S cells assessed as increase in acetylated alpha-tubulin levels at =>80 nM after 6 hrs by immunoblotting analysis; how it was run: as §8
[20] = target: T3, Protein cereblon/Histone deacetylase 2 (Homo sapiens); assay: Induction of CRBN ubiquitin ligase-mediated HDAC2 degradation in human MCF7 cells assessed as increase in acetylated H3 levels at 2 uM after 12 hrs by immunoblotting analysis

inhibition [1]: Active
Structure (SMILES): COc1ccc(/C=N/NC(=O)CCCCCCC(=O)NO)cc1

Activity [2]: Active | Activity [3]: inactive | Activity [4]: inactive | Activity [5]: inactive | Activity [6]: Dose-dependent effect | DC50 [6]: 34 nM | Emax [6]: 70.5% | Activity [7]: Active | Activity [8]: Active | Activity [9]: Active | Activity [10]: inactive | Activity [11]: inactive | Activity [12]: inactive | Activity [13]: inactive | Activity [14]: inactive | Activity [15]: Active | Activity [16]: Active | Activity [17]: Active | Activity [18]: Active | Activity [19]: Active | Activity [20]: Active
Structure (SMILES): O=C(CCCCCCC(=O)N/N=C/c1ccc(OCCOCCOCCn2cc(CNc3cccc4c3C(=O)N(C3CCC(=O)NC3=O)C4=O)nn2)cc1)NO (centres undefined)

Activity [2]: Active | Activity [3]: inactive | Activity [4]: inactive | Activity [5]: inactive
Structure (SMILES): O=C(CCCCCCC(=O)N/N=C/c1ccc(OCCOCCn2cc(CNc3cccc4c3C(=O)N(C3CCC(=O)NC3=O)C4=O)nn2)cc1)NO (centres undefined)

Activity [2]: Active | Activity [3]: inactive | Activity [4]: inactive | Activity [5]: inactive
Structure (SMILES): O=C(CCCCCCC(=O)N/N=C/c1ccc(OCCn2cc(CNc3cccc4c3C(=O)N(C3CCC(=O)NC3=O)C4=O)nn2)cc1)NO (centres undefined)

Activity [2]: Active | Activity [3]: inactive | Activity [4]: inactive | Activity [5]: inactive
Structure (SMILES): O=C(CCCCCCC(=O)N/N=C/c1ccc(OCCOCCOCCOCCn2cc(CNc3cccc4c3C(=O)N(C3CCC(=O)NC3=O)C4=O)nn2)cc1)NO (centres undefined)
